This note sets out measurements from ChEMBL document CHEMBL3098071, “Synthesis and evaluation of novel azoles as potent antifungal agents” (2014).

SMILES strings stand for the structures. ≈ marks a conversion by molar mass, not a printed value.

The MIC80 is the lowest concentration that inhibits either 80% of growth or 80% of the strains tested, depending on the study. The low end stands for greater potency, the high end for weaker potency.

Holding throughout (type): functional
Assay [1] concerns Cryptococcus neoformans. Briefly: Antimicrobial activity against Cryptococcus neoformans after 72 hrs by broth microdilution method. The procedure, abridged:
(§1)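 Broth microdilution in 96-well plates following NCCLS methods. Compounds were dissolved in DMSO, serially diluted in growth medium, inoculated and incubated at 35°C. MIC read at 24 h for Candida albicans and at 72 h for Cryptococcus neoformans. MIC80 is the first well with about 80% less growth than the drug-free well. Values are means of three replicate tests.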

Assay [2] relates to Nannizzia gypsea. The assay can be described thus: Antimicrobial activity against Microsporum gypseum by broth microdilution method.
Assay [3] deals with Nakaseomyces glabratus. Briefly: Antimicrobial activity against Candida glabrata by broth microdilution method. In general terms: In broth dilution the organism is exposed to a series of concentrations in liquid medium.
Assay [4] deals with Candida albicans. Briefly: Antimicrobial activity against Candida albicans Y0109 after 24 hrs by broth microdilution method. The settings on record: Y0109, 24 h. An outline of the steps: as §1
Assay [5] relates to Trichophyton rubrum. Briefly: Antimicrobial activity against Trichophyton rubrum by broth microdilution method.
For assay [6], the system named is Candida albicans. The assay can be described thus: Antimicrobial activity against Candida albicans SC5314 after 24 hrs by broth microdilution method. The following applies: SC5314, 24 h. The procedure, abridged:
as §1

The subject of assay [7] is Candida parapsilosis. Briefly: Antimicrobial activity against Candida parapsilosis by broth microdilution method. The following applies: Lodderomyces parapsilosis.
For assay [8], the system named is Aspergillus fumigatus. The assay can be described thus: Antimicrobial activity against Aspergillus fumigatus by broth microdilution method.
Assay [9] concerns Candida albicans. Briefly: Ratio of itraconazole MIC80 to compound MIC80 for Candida albicans SC5314.
In assay [10] the test system is Candida albicans. The assay can be described thus: Ratio of voriconazole MIC80 to compound MIC80 for Candida albicans SC5314.

In the case of `OC(CN1CCN(CCCSc2nnc(-c3ccc(F)cc3)o2)CC1)(Cn1cncn1)c1ccc(F)cc1F` (centres undefined), the MIC80 turned out to be 0.25 µg/mL (≈ 0.447 µM) in [1]; 4 µg/mL (≈ 7.15 µM) in [2]; 0.25 µg/mL (≈ 0.447 µM) in [3]; 0.25 µg/mL (≈ 0.447 µM) in [4]; 0.0625 µg/mL (≈ 0.112 µM) in assay [5]; 0.0156 µg/mL (≈ 0.0279 µM) in assay [6]. Moreover, the MIC80 in [7] was 0.25 µg/mL (≈ 0.447 µM); in assay [8] it was above 64 µg/mL.

As to `OC(CN1CCN(CCCSc2nnc(-c3cccc(F)c3)o2)CC1)(Cn1cncn1)c1ccc(F)cc1F` (centres undefined), the MIC80 in assay [1] stood at 0.0625 µg/mL (≈ 0.112 µM); in assay [2] it was 1 µg/mL (≈ 1.79 µM); in assay [3], 0.0625 µg/mL (≈ 0.112 µM); in assay [4], 0.0625 µg/mL (≈ 0.112 µM); in assay [5], 0.0625 µg/mL (≈ 0.112 µM); in [6], 0.0039 µg/mL (≈ 0.00697 µM). In addition, the MIC80 in assay [7] is 0.25 µg/mL (≈ 0.447 µM); in assay [8], above 64 µg/mL. Besides, the Ratio in assay [9] amounted to 64; in assay [10], 16.

For the compound `OC(CN1CCN(CCCSc2nnc(-c3ccccc3F)o2)CC1)(Cn1cncn1)c1ccc(F)cc1F` (centres undefined), the MIC80 worked out at 0.0625 µg/mL (≈ 0.112 µM) in assay [1]; 1 µg/mL (≈ 1.79 µM) in [2]; 0.0625 µg/mL (≈ 0.112 µM) in [3]; 0.0156 µg/mL (≈ 0.0279 µM) in [4]; 0.0625 µg/mL (≈ 0.112 µM) in [5]; 0.0625 µg/mL (≈ 0.112 µM) in [6]. In addition, the values for the MIC80 in [7] and in assay [8] were 0.25 µg/mL (≈ 0.447 µM) and above 64 µg/mL, respectively.

Take `N#Cc1cccc(-c2nnc(SCCCN3CCN(CC(O)(Cn4cncn4)c4ccc(F)cc4F)CC3)o2)c1` (centres undefined): the MIC80 was determined as 0.25 µg/mL (≈ 0.441 µM) in [1]; 1 µg/mL (≈ 1.76 µM) in [2]; 0.25 µg/mL (≈ 0.441 µM) in assay [3]; 0.125 µg/mL (≈ 0.221 µM) in assay [4]; 0.25 µg/mL (≈ 0.441 µM) in assay [5]; 0.125 µg/mL (≈ 0.221 µM) in assay [6]. For the same compound, the MIC80 in assay [7] is 0.25 µg/mL (≈ 0.441 µM); in assay [8], above 64 µg/mL.

With `Cc1ccccc1-c1nnc(SCCCN2CCN(CC(O)(Cn3cncn3)c3ccc(F)cc3F)CC2)o1` (centres undefined), the MIC80 was determined as 0.125 µg/mL (≈ 0.225 µM) in assay [1]; 0.25 µg/mL (≈ 0.45 µM) in assay [2]; 0.125 µg/mL (≈ 0.225 µM) in assay [3]; 0.25 µg/mL (≈ 0.45 µM) in assay [4]; 0.25 µg/mL (≈ 0.45 µM) in assay [5]; 0.25 µg/mL (≈ 0.45 µM) in [6]. Moreover, the results for the MIC80 in [7] and in assay [8] were 0.125 µg/mL (≈ 0.225 µM) and above 64 µg/mL, respectively.

Take `N#Cc1ccccc1-c1nnc(SCCCN2CCN(CC(O)(Cn3cncn3)c3ccc(F)cc3F)CC2)o1` (centres undefined): the MIC80 amounted to 0.25 µg/mL (≈ 0.441 µM) in [1]; 1 µg/mL (≈ 1.76 µM) in [2]; 0.125 µg/mL (≈ 0.221 µM) in assay [3]; 0.125 µg/mL (≈ 0.221 µM) in [4]; 0.25 µg/mL (≈ 0.441 µM) in assay [5]; 0.125 µg/mL (≈ 0.221 µM) in assay [6]. Moreover, the MIC80 in assay [7] is 0.25 µg/mL (≈ 0.441 µM); in assay [8], above 64 µg/mL.

Take `COc1ccccc1-c1nnc(SCCCN2CCN(CC(O)(Cn3cncn3)c3ccc(F)cc3F)CC2)o1` (centres undefined): the MIC80 is 4 µg/mL (≈ 7 µM) in [1]; 16 µg/mL (≈ 28 µM) in [2]; 1 µg/mL (≈ 1.75 µM) in [3]; 0.125 µg/mL (≈ 0.219 µM) in [4]; 0.25 µg/mL (≈ 0.437 µM) in assay [5]; 0.25 µg/mL (≈ 0.437 µM) in [6]. Further, the MIC80 was 16 µg/mL (≈ 28 µM) in assay [7] and above 64 µg/mL in assay [8].

In the case of `OC(CN1CCN(CCCSc2nnc(-c3ccc(Cl)cc3)o2)CC1)(Cn1cncn1)c1ccc(F)cc1F` (centres undefined), the MIC80 in assay [1] turned out to be 0.0625 µg/mL (≈ 0.108 µM); in assay [2], 4 µg/mL (≈ 6.94 µM); in assay [3], 0.0625 µg/mL (≈ 0.108 µM); in assay [4], 0.0625 µg/mL (≈ 0.108 µM); in assay [5] it was 0.25 µg/mL (≈ 0.434 µM); in assay [6], 0.0039 µg/mL (≈ 0.00677 µM). Moreover, the MIC80 was 0.0625 µg/mL (≈ 0.108 µM) in assay [7] and above 64 µg/mL in assay [8]. In assay [10], the Ratio is recorded as 16.

As for `CC(=O)N1CCN(c2ccc(OCC3COC(Cn4ccnc4)(c4ccc(Cl)cc4Cl)O3)cc2)CC1` (centres undefined) [KETOCONAZOLE], the MIC80 in assay [1] stood at 4 µg/mL (≈ 7.53 µM); in assay [2] it was 2 µg/mL (≈ 3.76 µM); in assay [3], 8 µg/mL (≈ 15.1 µM); in [4], 8 µg/mL (≈ 15.1 µM); in assay [5] it was 8 µg/mL (≈ 15.1 µM); in assay [6], 4 µg/mL (≈ 7.53 µM). Besides, the MIC80 in [7] came out at 8 µg/mL (≈ 15.1 µM); in assay [8], 2 µg/mL (≈ 3.76 µM).

In the case of `C[C@@H](c1ncncc1F)[C@](O)(Cn1cncn1)c1ccc(F)cc1F` [VORICONAZOLE], the MIC80 worked out at 0.0156 µg/mL (≈ 0.0447 µM) in assay [1]; 0.125 µg/mL (≈ 0.358 µM) in assay [2]; 0.0625 µg/mL (≈ 0.179 µM) in assay [3]; 0.0625 µg/mL (≈ 0.179 µM) in assay [4]; 0.25 µg/mL (≈ 0.716 µM) in assay [5]; 0.0625 µg/mL (≈ 0.179 µM) in assay [6]. The MIC80 in assay [7] and in [8] was 0.0625 µg/mL (≈ 0.179 µM) each time.

As to `OC(CN1CCN(CCCSc2nnc(-c3ccccc3)o2)CC1)(Cn1cncn1)c1ccc(F)cc1F` (centres undefined), the MIC80 amounted to 0.0625 µg/mL (≈ 0.115 µM) in [1]; 1 µg/mL (≈ 1.85 µM) in [2]; 0.0625 µg/mL (≈ 0.115 µM) in [3]; 0.0156 µg/mL (≈ 0.0288 µM) in assay [4]; 0.25 µg/mL (≈ 0.462 µM) in assay [5]; 0.0156 µg/mL (≈ 0.0288 µM) in assay [6]. In addition, the results for the MIC80 in [7] and in [8] were 0.0625 µg/mL (≈ 0.115 µM) and above 64 µg/mL, respectively.

`Cc1ccc(-c2nnc(SCCCN3CCN(CC(O)(Cn4cncn4)c4ccc(F)cc4F)CC3)o2)cc1` (centres undefined): the MIC80 in [1] amounted to 1 µg/mL (≈ 1.8 µM); in [2] it was 1 µg/mL (≈ 1.8 µM); in [3] it was 0.25 µg/mL (≈ 0.45 µM); in [4], 0.125 µg/mL (≈ 0.225 µM); in assay [5] it was 1 µg/mL (≈ 1.8 µM); in assay [6], 0.25 µg/mL (≈ 0.45 µM). Also, the MIC80 in assay [7] was 0.025 µg/mL (≈ 0.045 µM); in assay [8] it was above 64 µg/mL.
